Laboratory results as given in publication PMC6748665 (Journal of Medicinal Chemistry, 2019).
Like-named read-outs stand apart in the source and are kept apart here.

Legend:
[1] = biological target: T1, PaTrmD (Pseudomonas aeruginosa, UniProt Q9HXQ1); test: TrmD inhibitor assay; format: biochemical; conditions: for reduction of enzyme inhibitory activity compared with the alkyl chain: ethylene glycol substituents
T1 sequence (Q9HXQ1 5-250): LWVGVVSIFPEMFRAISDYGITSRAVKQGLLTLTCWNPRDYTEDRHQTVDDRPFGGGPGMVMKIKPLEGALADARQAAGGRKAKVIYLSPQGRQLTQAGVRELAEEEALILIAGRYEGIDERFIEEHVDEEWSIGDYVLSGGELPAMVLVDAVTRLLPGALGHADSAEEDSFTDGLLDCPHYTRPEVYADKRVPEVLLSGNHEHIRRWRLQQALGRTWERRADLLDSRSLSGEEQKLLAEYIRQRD
Summary of the method: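 E. coli-expressed PaTrmD (IMAC and size-exclusion purified, 8 nM) was preincubated 15 min at ambient temperature with serially diluted inhibitor (0–500 μM). Reaction buffer was 50 mM Tris-HCl pH 8.0, 80 mM NaCl, 1 mM MgCl2, 0.5 mM DTT and 0.01% Triton X-100, with 2 μM SAM and 0.5 μM in vitro-transcribed tRNALeu(CAG). Reactions ran 45 min at 37 °C. SAH was detected by MTase-Glo luminescence against an SAH standard curve.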

[2] = test system: collection of Gram-positive and Gram-negative bacteria; test: Single-dose; format: cell-based; conditions: against Gram-positive bacteria and mycobacteria; single dose 100 μM
[3] = test system: bacteria; conditions: in words; cited from earlier work
[4] = biological target: T1, PaTrmD; test: Surface plasmon resonance; format: binding; conditions: SPR
[5] = biological target: T2, SaTrmD (Staphylococcus aureus, UniProt Q2FZ43); conditions: cited from earlier work
T2 sequence (Q2FZ43 1-245): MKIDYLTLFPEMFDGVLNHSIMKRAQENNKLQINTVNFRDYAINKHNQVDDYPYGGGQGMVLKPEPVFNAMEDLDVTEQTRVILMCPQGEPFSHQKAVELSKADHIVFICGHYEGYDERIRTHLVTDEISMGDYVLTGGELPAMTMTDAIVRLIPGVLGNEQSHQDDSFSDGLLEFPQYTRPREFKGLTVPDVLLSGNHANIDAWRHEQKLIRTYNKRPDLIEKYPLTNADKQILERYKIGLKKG

[6] = biological target: T1, PaTrmD; test: Thermal stability; format: binding
[7] = biological target: T1, PaTrmD; conditions: ref 15 (Hill et al.); cited from earlier work
[8] = PaTrmD, O^6-substituted thienopyrimidinones, NA = not active up to 50 μM

Compound: 4-Methoxy-N-(4-(morpholinomethyl)benzyl)thieno[2,3-d]pyrimidine-5-carboxamide [Compound 45]
- IC50 [1, 8]: > 50 µM

Compound: N-(4-(Morpholinomethyl)benzyl)-4-propoxythieno[2,3-d]pyrimidine-5-carboxamide [Compound 46]
- IC50 [1, 8]: > 50 µM

Compound: CCCCCCCCN(Cc1ccccc1)Cc1ccc(CNC(=O)c2csc3nc[nH]c(=O)c23)cc1 [Compound 20, N-(4-((Benzyl(octyl)amino)methyl)benzyl)-4-oxo-3,4-dihydrothieno[2,3-d]pyrimidine-5-carboxamide]
- TrmD inhibitory activity (in words) ([1]; PaTrmD): nearly abolished

Compound: O=C(NCc1ccc(CNCCOCCO)cc1)c1csc2nc[nH]c(=O)c12 [Compound 25, N-(4-(((2-(2-Hydroxyethoxy)ethyl)amino)methyl)benzyl)-4-oxo-3,4-dihydrothieno[2,3-d]pyrimidine-5-carboxamide]
- reduction of enzyme inhibitory activity compared with the alkyl chain ([1]; PaTrmD): 4–8 fold

Compound: CCCCCCCCCCNCc1ccc(CNC(=O)c2csc3nc[nH]c(=O)c23)cc1 [Compound 23, N-(4-((Decylamino)methyl)benzyl)-4-oxo-3,4-dihydrothieno[2,3-d]pyrimidine-5-carboxamide]
- growth inhibitory activity at 100 μM [2]: showed growth inhibitory activity

Compound: N-(4-((Benzylamino)methyl)benzyl)-4-propoxythieno[2,3-d]pyrimidine-5-carboxamide [Compound 40]
- IC50 [1, 8]: > 50 µM

Compound: O=C(NCc1ccc(CN2CCCCC2)cc1)c1csc2nc[nH]c(=O)c12 [Compound 9, 4-Oxo-N-(4-(piperidin-1-ylmethyl)benzyl)-3,4-dihydrothieno[2,3-d]pyrimidine-5-carboxamide]
- reduction of inhibitory activity compared with AZ51 ([1]; PaTrmD): 6–16 fold

Compound: NC1CCN(Cc2ccc(CNC(=O)c3csc4nc[nH]c(=O)c34)cc2)CC1 [AZ51]
- antibacterial activity [3]: lacked antibacterial activity
- faster on-rate (association rate) compared to SAH ([4]; PaTrmD): ~2 fold
- slower off-rate (dissociation rate) compared to SAH ([4]; PaTrmD): ~30 fold
- IC50 [5]: 1.2 µM
- Tm higher than thermostabilization conferred by SAH [6]: 17 °C
- IC50 [7]: 0.039 µM

Compound: N-(4-((Benzylamino)methyl)benzyl)-4-methoxythieno[2,3-d]pyrimidine-5-carboxamide [Compound 39]
- IC50 [1, 8]: > 50 µM

Compound: CCCCCCCCNCc1ccc(CNC(=O)c2csc3nc[nH]c(=O)c23)cc1 [Compound 15, N-(4-((Octylamino)methyl)benzyl)-4-oxo-3,4-dihydrothieno[2,3-d]pyrimidine-5-carboxamide]
- higher binding affinity (KD) to PaTrmD compared with AZ51 [4]: ~50 fold
- growth inhibitory activity at 100 μM [2]: showed growth inhibitory activity
- IC50 [1]: 0.02 ± 0.01 µM
- increase of IC50 when tRNA concentration was increased ([1]; PaTrmD, tRNA competition assay, from 0.02 to 0.26 μM): 13 fold

Compound: CCOCCOCCNCc1ccc(CNC(=O)c2csc3nc[nH]c(=O)c23)cc1 [Compound 26, N-(4-(((2-(2-Ethoxyethoxy)ethyl)amino)methyl)benzyl)-4-oxo-3,4-dihydrothieno[2,3-d]pyrimidine-5-carboxamide]
- reduction of enzyme inhibitory activity compared with the alkyl chain ([1]; PaTrmD): 4–8 fold

Compound: O=C(NCc1ccc(CNC23CC4CC(CC(C4)C2)C3)cc1)c1csc2nc[nH]c(=O)c12 [Compound 17, N-(4-((((3s,5s,7s)-Adamantan-1-yl)amino)methyl)benzyl)-4-oxo-3,4-dihydrothieno[2,3-d]pyrimidine-5-carboxamide]
- TrmD inhibitory activity (in words) ([1]; PaTrmD): submicromolar activity

Compound: CCCCCCCCCCCCNCc1ccc(CNC(=O)c2csc3nc[nH]c(=O)c23)cc1 [Compound 24, N-(4-((Dodecylamino)methyl)benzyl)-4-oxo-3,4-dihydrothieno[2,3-d]pyrimidine-5-carboxamide]
- growth inhibitory activity at 100 μM [2]: showed growth inhibitory activity

Compound: O=C(NCc1ccc(CNC2CCCCC2)cc1)c1csc2nc[nH]c(=O)c12 [Compound 16, N-(4-((Cyclohexylamino)methyl)benzyl)-4-oxo-3,4-dihydrothieno[2,3-d]pyrimidine-5-carboxamide]
- TrmD inhibitory activity (in words) ([1]; PaTrmD): submicromolar activity

Compound: 4-(Hexyloxy)-N-(4-((octylamino)methyl)benzyl)thieno[2,3-d]pyrimidine-5-carboxamide [Compound 44]
- IC50 [1, 8]: > 50 µM

Compound: O=C(NCc1ccc(CNCc2ccccc2)cc1)c1csc2nc[nH]c(=O)c12 [Compound 14, N-(4-((Benzylamino)methyl)benzyl)-4-oxo-3,4-dihydrothieno[2,3-d]pyrimidine-5-carboxamide]
- TrmD inhibitory activity (in words) ([1]; PaTrmD): submicromolar activity

Compound: O=C(NCc1ccc(CN2CCOCC2)cc1)c1csc2nc[nH]c(=O)c12 [Compound 10, N-(4-(Morpholinomethyl)benzyl)-4-oxo-3,4-dihydrothieno[2,3-d]pyrimidine-5-carboxamide]
- reduction of inhibitory activity compared with AZ51 ([1]; PaTrmD): 6–16 fold

Compound: N-(4-((Octylamino)methyl)benzyl)-4-propoxythieno[2,3-d]pyrimidine-5-carboxamide [Compound 43]
- IC50 [1, 8]: > 50 µM
